Tests used:
Rattus norvegicus [1] = test: Antiinflammatory activity against carrageenan-induced hind paw edema in rat at 41 umol/kg, po after 3 hrs relative to flurbiprophen; assay type: functional
Outline: (§1)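 Given orally to rats at a dose equimolar to 10 mg/kg (41 µmol/kg) of the reference drug. Paw-oedema % inhibition was calculated at both 3 h and 4 h after dosing.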

Rattus norvegicus [2] = test: Antiinflammatory activity against carrageenan-induced hind paw edema in rat at 41 umol/kg, po after 4 hrs relative to flurbiprophen; assay type: functional; outline: as §1
Gastric mucosa = test: Inhibition of lipid peroxidation in mouse gastric mucosa tissue assessed as malondialdehyde level per 100 mg tissue relative to flurbiprophen; assay type: functional, tissue-based
Outline: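 Animals receive the oral dose used in the ulcerogenic study, equimolar to 30 mg/kg flurbiprofen. Lipid peroxidation in the tissue is read as MDA content in nmol per 100 mg tissue, given as mean ± SEM (n = 6). Comparison is against the standard by ANOVA with Dunnett's test.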

Mus musculus [3] = test: Ulcerogenic effect in mouse at 123 umol/kg, po relative to flurbiprophen; assay type: toxicity, organism-based; conditions: in vivo
Outline: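 Acute ulcerogenic test with oral dosing at an amount equimolar to 30 mg/kg flurbiprofen. Gastric damage is scored as a severity index, given as mean ± SEM (n = 6). Comparison is against the standard by ANOVA with Dunnett's multiple comparison test.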

Mus musculus [4] = test: Analgesic activity in mouse at 41 umol/kg, po by tail immersion method relative to flurbiprophen; assay type: functional
Outline: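 Tail-immersion test in mice, oral dose of 41 µmol/kg. Tail reaction time (s) was read before dosing (0 h) and 4 h after dosing. % inhibition was calculated relative to each animal's pre-treatment value. n = 6, compared by paired Student's t test.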

Liver = test: Hepatotoxicity in rat assessed as hepatocyte necrosis; assay type: toxicity, tissue-based; conditions: hepatocytes

| SMILES | Activity (Rattus norvegicus [1]) [%] | Activity (Rattus norvegicus [2]) [%] | Activity (Gastric mucosa) [nmol] | UI (Mus musculus [3]) | Activity (Mus musculus [4]) [%] | Activity (Liver) |
| --- | --- | --- | --- | --- | --- | --- |
| COc1ccc(C2CC(c3ccc(-c4ccccc4)cc3)=NN2C(=O)c2ccccc2)cc1 (stereo not drawn) | 40.34 | 47.36 | – | – | – | – |
| COc1ccc(C2CC(c3ccc(-c4ccccc4)cc3)=NN2)cc1 (stereo not drawn) | 35.08 | 36.83 | – | – | – | – |
| O=C(c1ccccc1)N1N=C(c2ccc(-c3ccccc3)cc2)CC1c1ccccc1 (stereo not drawn) | 28.06 | 33.32 | – | – | – | – |
| COc1cc(OC)c(C2CC(c3ccc(-c4ccccc4)cc3)=NN2)c(OC)c1 (stereo not drawn) | 80.7 | 82.45 | 5.58 | 0.833 | 28.6 | – |
| COc1ccc(C2CC(c3ccc(-c4ccccc4)cc3)=NN2C(=O)c2ccccc2)cc1OC (stereo not drawn) | 28.06 | 35.08 | – | – | – | – |
| COc1cc(OC)c(C2CC(c3ccc(-c4ccccc4)cc3)=NN2C(=O)c2ccccc2)c(OC)c1 (stereo not drawn) | 73.68 | 75.38 | 5.18 | 0.583 | 43.2 | Non-toxic |
| Cc1ccc(C2CC(c3ccc(-c4ccccc4)cc3)=NN2)cc1 (stereo not drawn) | 73.69 | 82.45 | 5.04 | 0.5 | 72.9 | Non-toxic |
| CN(C)c1ccc(C2CC(c3ccc(-c4ccccc4)cc3)=NN2C(=O)c2ccccc2)cc1 (stereo not drawn) | 33.32 | 35.08 | – | – | – | – |
| Cc1ccc(C2CC(c3ccc(-c4ccccc4)cc3)=NN2C(=O)c2ccccc2)cc1 (stereo not drawn) | 29.82 | 31.57 | – | – | – | – |
| c1ccc(-c2ccc(C3=NNC(c4ccccc4)C3)cc2)cc1 (stereo not drawn) | 35.08 | 38.6 | – | – | – | – |
| COc1ccc(C2CC(c3ccc(-c4ccccc4)cc3)=NN2)cc1OC (stereo not drawn) | 35.08 | 40.35 | – | – | – | – |
| O=C(c1ccccc1)N1N=C(c2ccc(-c3ccccc3)cc2)CC1c1ccc(Cl)cc1 (stereo not drawn) | 35.08 | 42.1 | – | – | – | – |
| CN(C)c1ccc(C2CC(c3ccc(-c4ccccc4)cc3)=NN2)cc1 (stereo not drawn) | 33.33 | 36.84 | – | – | – | – |
| Clc1ccccc1C1CC(c2ccc(-c3ccccc3)cc2)=NN1 (stereo not drawn) | 31.57 | 31.57 | – | – | – | – |
| CC(C(=O)O)c1ccc(-c2ccccc2)c(F)c1 (stereo not drawn) [FLURBIPROFEN] | 73.68 | 80.69 | 7.51 | 1.666 | 69.5 | – |
| O=C(c1ccccc1)N1N=C(c2ccc(-c3ccccc3)cc2)CC1c1ccccc1Cl (stereo not drawn) | 31.57 | 38.59 | – | – | – | – |
| Clc1ccc(C2CC(c3ccc(-c4ccccc4)cc3)=NN2)cc1 (stereo not drawn) | 22.8 | 28.06 | – | – | – | – |

Reference: ChEMBL document CHEMBL1143162, “Synthesis and pharmacological evaluation of pyrazoline derivatives as new anti-inflammatory and analgesic agents” (Bioorg Med Chem Lett, 2008)
